# Dynein cargo inh: dynein cargo transport inhibition; 220,000 compounds, 0.47% hits; 3617.4 mouse cells, GR-EGFP nuclear translocation imaging; test concentration mostly 20 µM; stimulated with dexamethasone, 1 µM; active compounds read low; z-score, hits read low;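 active means plate z-score of nuclear minus cytoplasmic receptor signal below a set negative limit, without overly bright fluorescence or cell loss, cut at about -3.5 in these data, passing the limit was not always enough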;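 further: z-score of nuclear minus cytoplasmic ring GR-EGFP intensity difference per well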
#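 Buffer or medium – tet-free medium with charcoal-stripped serum · Signal – automated 10x imaging of fixed Hoechst-stained cells · Also added – dexamethasone agonist, 1.0 µM final, for 30 min · Incubation – induction 48 h, compound 1 h, agonist 30 min · Read-out – GR-EGFP nuclear translocation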
# ROMK mod: modulators of human ROMK potassium channel; B-score at 10 µM; AID 1918; Tet-inducible ROMK, thallium flux fluorescence; actives lie on both sides; 130,000 compounds, 2% hits;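 active means signal ratio slope over the read window, or its plate-corrected B-score, at least 3 SD from the plate mean, either direction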;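 further: B-score of the F/F0 ratio slope over 7 to 12 s after thallium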
# Redox H2O2 prof: compounds producing H2O2 with reducing agent – biochemical, NIH compound library profiling, artefact control for MLSCN library redox annotation, primary screen | DTT-dependent redox cycling H2O2, phenol red/HRP absorbance; 100% = 100 µM peroxide control, 0% = buffer | activation, % at 10 µM | 200,000 compounds, 0.03% hits;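 active means activation of at least 50% relative to the plate's high and low controls in the primary single-dose screen; inactive means activation below 50%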;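 further: compound incubated with DTT at 0.8 mM final as the reducing agent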
# Autophagy HCS: autophagy modulation, high-content screen; calls only at 10 µM (by protocol); MEF GFP-LC3 puncta imaging; test concentration mostly 10 µM; 190,000 compounds, 0.98% hits;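 active means percentage of spot-positive cells more than 3 SD above its plate mean, without a fluorescence outlier flag or 80% toxicity; inconclusive means no clear call, values can overlap the other calls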
# Cl transport mod: KCC2 (human) Cl- transport modulation; Q9H2X9; KCC2 cells, thallium flux FluoZin-2 fluorescence; B-score of Tl+ flux slope (higher = more flux/activation; lower = inhibition) at 10 µM; 190,000 compounds, 2.2% hits; AID 1456;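 active means thallium flux slope and its plate-corrected score both differing from the plate sample mean at a set confidence after two filtering rounds, in either direction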;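 further: slope of fluorescence scaled to starting intensity during 10 to 20 s after thallium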
# Target sequence (Q9H2X9 whole entry, looked up): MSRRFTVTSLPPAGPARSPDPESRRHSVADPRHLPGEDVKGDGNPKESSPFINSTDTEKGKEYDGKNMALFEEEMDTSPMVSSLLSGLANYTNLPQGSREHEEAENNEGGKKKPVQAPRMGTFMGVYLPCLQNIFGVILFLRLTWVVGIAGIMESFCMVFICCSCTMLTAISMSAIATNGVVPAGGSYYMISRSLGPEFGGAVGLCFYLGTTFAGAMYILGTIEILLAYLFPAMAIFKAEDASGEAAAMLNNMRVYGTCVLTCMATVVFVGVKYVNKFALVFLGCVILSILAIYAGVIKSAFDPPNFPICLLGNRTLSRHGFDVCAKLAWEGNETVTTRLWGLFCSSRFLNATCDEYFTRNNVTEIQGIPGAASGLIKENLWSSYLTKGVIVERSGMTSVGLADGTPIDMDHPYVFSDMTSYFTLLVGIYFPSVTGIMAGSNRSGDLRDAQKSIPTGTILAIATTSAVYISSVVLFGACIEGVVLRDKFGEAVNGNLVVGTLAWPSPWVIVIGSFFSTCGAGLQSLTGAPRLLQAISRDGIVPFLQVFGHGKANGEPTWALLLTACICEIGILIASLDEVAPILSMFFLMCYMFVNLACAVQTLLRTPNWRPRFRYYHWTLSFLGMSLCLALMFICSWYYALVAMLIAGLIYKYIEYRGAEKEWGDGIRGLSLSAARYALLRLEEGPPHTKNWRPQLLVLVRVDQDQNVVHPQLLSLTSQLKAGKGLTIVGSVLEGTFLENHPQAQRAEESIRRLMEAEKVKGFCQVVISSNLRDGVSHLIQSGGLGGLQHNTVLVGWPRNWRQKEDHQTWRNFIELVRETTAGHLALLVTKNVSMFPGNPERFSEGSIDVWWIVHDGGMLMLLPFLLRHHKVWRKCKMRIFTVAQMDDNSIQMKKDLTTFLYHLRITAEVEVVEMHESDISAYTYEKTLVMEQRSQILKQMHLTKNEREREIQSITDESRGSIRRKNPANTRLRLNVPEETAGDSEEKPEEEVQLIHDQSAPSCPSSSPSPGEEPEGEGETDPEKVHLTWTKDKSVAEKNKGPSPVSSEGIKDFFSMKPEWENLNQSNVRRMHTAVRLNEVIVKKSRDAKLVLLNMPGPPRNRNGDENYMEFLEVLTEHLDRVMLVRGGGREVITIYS
# KCC2 secondary: confirmation of human KCC2 transport modulators | normalised thallium flux (F/F0 slope) at 10 µM | HEK293-KCC2, thallium flux, FluoZin2 fluorescence; active compounds read high | 3,700 compounds, 15% hits | AID 1713 | shares compounds with Cl transport mod;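 active means thallium flux slope above the same plate's solvent-only control mean plus 3 SD; inconclusive means the two replicate wells disagree; inactive means no significant difference from solvent-only control wells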
# KCC2 bumet counter: thallium flux persisting under bumetanide in KCC2 cells, counter-screen secondary assay; shares compounds with Cl transport mod; HEK293-KCC2 + bumetanide/ouabain, thallium flux FluoZin2; active compounds read high; normalized thallium flux at 10 µM; 3,700 compounds, 49% hits;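 active means thallium entry rate above the same plate's blocked-transporter control wells by more than 3 SD; inconclusive means the two repeat wells disagree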;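 further: raw slope of fluorescence over initial fluorescence between 10 and 20 s after thallium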
# KCC2 secondary2: KCC2 (human) modulation, second secondary assay. normalized thallium flux at 10 µM. HEK293-KCC2, thallium flux FluoZin2 fluorescence; actives lie on both sides; F/F0 rise rate, 10–20 s post-thallium. 3,700 compounds, 23% hits. AID 1715. shares compounds with Cl transport mod;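 active means thallium flux slope more than 3 SD above or below the plate's solvent-only control mean, mostly below; inconclusive means the two repeat wells disagreed; inactive means no significant shift from solvent-only controls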
# HEK293 Tl flux: counter-screen for KCC2 modulators: effect in parental HEK293 cells; shares compounds with Cl transport mod; thallium flux FluoZin2, ouabain; baseline-ratio fluorescence slope, 10–20 s after thallium; thallium flux rate (normalised fluorescence) at 10 µM; 3,700 compounds, 46% hits;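 active means thallium flux rate significantly above the same plate's solvent-only control wells, beyond their mean plus 3 SD; inconclusive means the two replicate wells gave conflicting results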
# KCC2 retest ouab: modulates human KCC2 on retest with ouabain | shares compounds with Cl transport mod | HEK293-KCC2, thallium flux FluoZin2 fluorescence; bidirectional: low = inhibitor, high = activator | raw Tl+ flux slope (below DMSO = inhibition, above = activation) at 10 µM | 3,700 compounds, 48% hits;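 active means thallium flux slope beyond 3 SD from same-plate DMSO control mean in most replicates, usually higher, sometimes lower; inconclusive means repeat tests gave conflicting results; inactive means no significant difference from controls in most replicates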;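 further: slope of initial-normalized fluorescence between seconds 10 and 20 after thallium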
# HEK293 Tl flux2: acts in parental HEK cells, second KCC2 counter-screen. shares compounds with Cl transport mod. HEK293 parental, thallium flux FluoZin-2 fluorescence slope. thallium flux slope at 10 µM. 3,700 compounds, 33% hits. AID 1718;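 active means thallium flux slope above the same plate's solvent-control mean plus 3 SD in both duplicate wells; inconclusive means duplicate wells that disagreed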;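 further: run without ouabain in cells lacking the KCC2 cotransporter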
# Hits are given with their value; i = inactive; ? = inconclusive; nt = no result given. Sampled rows, rich in hits. Any-hit rate of the full collection: about 4.1%.
SMILES,Dynein cargo inh,ROMK mod,Redox H2O2 prof,Autophagy HCS,Cl transport mod,KCC2 secondary,KCC2 bumet counter,KCC2 secondary2,HEK293 Tl flux,KCC2 retest ouab,HEK293 Tl flux2
O=C(CSc1nnc(C2CC2)n1Cc1ccccc1)c1cc2ccccc2o1,i,i,i,i,-3.84,i,?,0.0239,i,?,i
C/C(=N\NC(=O)c1cccc(N/N=C(\C)c2ccco2)c1)c1ccco1,i,i,i,i,i,nt,nt,nt,nt,nt,nt
CC(C)(C)NC(=O)C(=O)NNC(=O)c1ccccc1Br,i,i,i,i,9.6,0.015,0.024,i,?,0.03,i
O=C(CCc1nnc(-c2ccc(-c3ccccc3)cc2)o1)NCCc1ccccn1,i,i,i,i,-3.22,i,i,i,i,?,?
CCN1C(=O)c2cccc3c(S(=O)(=O)NCC4CCCO4)ccc1c23 (stereo unspecified),i,nt,nt,nt,i,nt,nt,nt,nt,nt,nt
CCOC(=O)c1cc(-c2ccc(Cl)cc2)nc2onc(C)c12,i,i,i,i,nt,i,i,i,i,i,i
O=C(NC(=S)Nc1ccccc1O)c1ccccc1Cl,i,i,i,i,i,nt,nt,nt,nt,nt,nt
Cc1ccc(CN2CCN(Cc3ccc(Oc4ncccn4)cc3)CC2CCO)cc1 (stereo unspecified),i,i,i,i,i,nt,nt,nt,nt,nt,nt
NS(=O)(=O)c1ccc(NC(=O)C(=O)NCCC(=O)O)cc1,i,i,nt,nt,i,nt,nt,nt,nt,nt,nt
Cc1ccccc1NC(=O)CSc1nc2n(n1)CCCCC2,i,i,i,i,i,nt,nt,nt,nt,nt,nt
NNC(=O)c1ccc2ccccc2n1,i,i,i,i,26,i,0.056,0.042,0.038,0.047,0.023
Cc1cc(C(=O)CCC(=O)N2CCN(S(=O)(=O)c3cccs3)CC2)c(C)s1,i,nt,i,i,-4.98,i,i,?,?,i,i
CCOc1nc(-c2ccncc2)nc2ccccc12,i,i,i,i,i,i,i,?,i,i,i
Cc1ccc2sc(NNC(=O)C3COc4ccccc4O3)nc2c1C (stereo unspecified),i,i,i,i,6.5,i,0.042,i,0.017,?,0.012
COc1ccc(CNC(=O)/C(C#N)=C2\N=C(NC(=O)c3cccs3)c3ccccc32)cc1,i,nt,i,i,i,nt,nt,nt,nt,nt,nt
CCOC(=O)C1CCN(C(=O)c2cc3ccccc3oc2=O)CC1,i,i,i,i,i,nt,nt,nt,nt,nt,nt
COc1ccc(C2/C=C\CN(CC3CC3)CC(=O)N2Cc2ccc(F)cc2)cc1 (stereo unspecified),i,nt,nt,nt,-3.4,i,i,i,i,0.017,i
Cc1ccc(CNC(=O)C(=O)Nc2nccs2)cc1,i,i,i,i,i,nt,nt,nt,nt,nt,nt
O=C(OCn1ncc(Cl)c(Cl)c1=O)c1ccc(F)cc1,i,nt,i,i,-4.11,i,?,0.0256,i,?,i
CCc1ccc2[nH]c(=O)c(CN(CCN(C)C)C(=O)Nc3ccccc3OC)cc2c1,i,nt,i,i,i,nt,nt,nt,nt,nt,nt
O=C(NN=C1CCCCCCC1)c1ccc2ccccc2n1,i,i,i,i,23,i,0.038,?,0.026,0.035,0.021
CCOC(=O)c1c(NC(=O)c2ccco2)sc2c1CCCCC2,i,i,i,i,nt,nt,nt,nt,nt,nt,nt
COC(=O)[C@H](CCSC)NC(=O)Nc1ccc(S(N)(=O)=O)cc1,i,nt,nt,nt,i,nt,nt,nt,nt,nt,nt
COc1cc(CC(=O)Nc2ccc(S(=O)(=O)Nc3ncccn3)cc2)cc(OC)c1OC,i,nt,i,i,-4.02,i,i,i,0.00954,i,i
CC/C(Cc1ccccc1)=N/NC(=O)c1cccc(Br)c1,i,i,i,i,9.18,i,0.0102,i,0.0157,i,0.0147
SMILES,Dynein cargo inh,ROMK mod,Redox H2O2 prof,Autophagy HCS,Cl transport mod,KCC2 secondary,KCC2 bumet counter,KCC2 secondary2,HEK293 Tl flux,KCC2 retest ouab,HEK293 Tl flux2
O=C(CNC(=O)c1cccs1)N/N=C/c1c[nH]c2ccccc12,i,i,i,i,i,nt,nt,nt,nt,nt,nt
Cc1[nH]n(-c2ccccc2)c(=O)c1C(=O)c1ccc([N+](=O)[O-])cc1,i,i,i,i,i,nt,nt,nt,nt,nt,nt
Cc1ccc2c(ccc(=S)n2C)c1,i,i,i,i,i,nt,nt,nt,nt,nt,nt
CCOc1ccc2ncc(S(=O)(=O)c3ccccc3)c(N3CCC4(CC3)OCCO4)c2c1,i,nt,i,i,i,nt,nt,nt,nt,nt,nt
O=C(Oc1ccccc1O)c1cccc2ccccc12,i,i,i,i,i,nt,nt,nt,nt,nt,nt
CCC(=O)N(C)CCc1cc2c(c(OC)c1/C=N/NS(=O)(=O)c1ccc(C)cc1)OCO2,i,nt,nt,nt,i,nt,nt,nt,nt,nt,nt
CCCCOc1ccc(NC(=O)Nc2nnc(C)s2)cc1,i,nt,nt,nt,i,nt,nt,nt,nt,nt,nt
CCOC(=O)n1c(O)c(N=NC(N)=S)c2cc(C)ccc21,i,nt,nt,nt,17.8,i,0.0384,?,0.0143,0.0311,0.0163
O=C(/C=C/c1ccccc1)NC(=S)N1CCSCC1,i,i,i,i,9.7,0.022,0.026,?,0.018,0.025,0.02
Cc1ccccc1N1CCN(C2=NC(=O)/C(=C/c3cn[nH]c3-c3ccccc3)S2)CC1,i,i,i,i,i,nt,nt,nt,nt,nt,nt
N#Cc1nc(-c2ccccc2Cl)oc1NCC1CCCO1 (stereo unspecified),i,nt,i,i,i,nt,nt,nt,nt,nt,nt
COC(=O)c1sccc1NC(=O)C1CC1,i,nt,nt,nt,i,nt,nt,nt,nt,nt,nt
CCCCNC(=S)N/N=C/c1ccccc1F,i,i,i,i,7.2,i,0.038,i,0.019,?,0.012
Cn1nnnc1SCC(=O)N1CCN(S(=O)(=O)c2ccc(Cl)cc2)CC1,i,i,i,i,i,nt,nt,nt,nt,nt,nt
O=C(NCCNc1ccc([N+](=O)[O-])cc1C(F)(F)F)c1ccc(F)cc1,i,nt,i,i,i,nt,nt,nt,nt,nt,nt
COC(=O)c1ccc2nc(Nc3nc4c(F)cc(F)cc4s3)sc2c1,i,i,i,i,9.2,i,0.019,0.041,0.016,0.028,0.021
